DTT redox prof – compounds producing H2O2 with reducing agent – biochemical, NIH compound library profiling, artefact control for MLSCN library redox annotation, primary screen; DTT-dependent redox cycling H2O2, phenol red/HRP absorbance; 100% = 100 µM peroxide control, 0% = buffer; AID 878; activation, % at 10 µM; actives 0.03% (n = 200,000);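 active = activation of at least 50% relative to the plate's high and low controls in the primary single-dose screen; inactive = activation below 50%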;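 also: compound incubated with DTT at 0.8 mM final as the reducing agent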
MPTP block – blocks calcium-induced mitochondrial swelling | AID 602449 | inhibition, % at 10 µM | actives 1.4% (n = 360,000) | isolated mouse mitochondria, Ca2+ swelling absorbance, 30 min;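 active = inhibition of 50% or more, scaled per plate between neutral and stimulator controls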;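 also: 0% = DMSO wells given calcium and 100% = 1 mM EGTA wells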
Lipid droplet – hepatic lipid droplet formation modulation. AML12 mouse hepatocytes, oleate lipid droplets, BODIPY imaging. inhibition, % at 6.5 µM. actives 0.4% (n = 240,000);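 active = lipid droplet intensity inhibited by at least 50%, with more than 500 cells counted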
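Material – AML12 mouse liver cells · Also added – oleate loading, 100 µM · Compound dosing – 6.5 µM single-point dosing · Times – overnight treatment with compound plus oleate · Measured by – fluorescence imaging, 20x objective, two fields per well · Read-out – percent inhibition of filter-corrected integrated lipid droplet intensity per well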
L major viab – Leishmania major promastigote growth inhibition. Leishmania major promastigotes, resazurin fluorescence viability. inhibition, % at 10 µM. actives 9% (n = 200,000); in the data active = inhibition above about 50%;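 also: promastigotes grown with compound for 44 hours at 28 °C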
T cruzi repl – T. cruzi replication inhibition; T. cruzi beta-gal in NIH3T3, luminescence, 90 h; inhibition, % (test concentration not listed); actives 1.4% (n = 300,000);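 active = mean inhibition across valid replicates above about 55%, limit read from the data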;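 also: signal also drops with host cell toxicity which is not excluded here; 0% = plate median of DMSO wells and 100% = zero luminescence signal; higher percent means less beta-gal luminescence so fewer parasites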
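assay system = mouse NIH/3T3 fibroblasts infected with β-gal-expressing T. cruzi Tulahuen C4 | input = 5,000 NIH/3T3 host cells per well | buffer or medium = DMEM plus 2% FBS | timing = 3 h host attachment, then at least 90 h co-culture | measured by = GalScreen luminescence, 60 min | evaluation = luminescence reflecting intracellular parasite burden, expressed as percent inhibition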
Rh123 counter – Rhodamine 123 counter-screen of mitochondrial pore hits | isolated mitochondria, membrane potential, Rhodamine 123 fluorescence | actives 78% (n = 5,000) | shares compounds with MPTP block | inhibition, % at 10 µM; in the data active = inhibition above about 22%;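 also: 0% = DMSO vehicle and 100% = positive control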
MPTP abs DR – MPTP inhibition, dose response swelling confirmation | shares compounds with MPTP block | IC50, µM | actives 58% (n = 780) | isolated mitochondria swelling, absorbance; in the data active = IC50 below about 20 µM
MPTP cs DR – active in counter-screen for permeability transition pore inhibitors; IC50, µM; actives 49% (n = 780); AID 651564; isolated mitochondria counterscreen, fluorescence read-out; shares compounds with MPTP block; in the data active = IC50 below about 80 µM
The depositor's hits bear a star; i = inactive; x = no result given. The entries come from a sample that favours hits as a whole.

SMILES	DTT redox prof	MPTP block	Lipid droplet	L major viab	T cruzi repl	Rh123 counter	others
CCOc1ccc2nc(NC(=O)Nc3ccccc3)sc2c1	0	90*	5	0	0	74*
CCOC(=O)C1=C(C)Nc2ncnn2C1c1cccnc1 (stereo not drawn)	1	-1	x	2	-6	x
CN(Cc1nccn1C)C(=O)c1cc(COc2ccc3ncccc3c2)on1	0	70*	-27	0	-3	19	MPTP abs DR=19*;MPTP cs DR=46*
O=C(CSc1nnc(-c2ccc(F)cc2)o1)Nc1ccc(S(=O)(=O)N2CCCC2)cc1	1	2	x	-3	12	x
O=C1c2ccccc2NC(c2ccc(O)c(O)c2)N1c1ccccc1Cl (stereo not drawn)	x	0	1	x	-19	x
O=[N+]([O-])c1ccc(N/N=C/c2sc(N3CCOCC3)nc2-c2ccccc2)c(S(=O)(=O)Nc2ccccc2Cl)c1	-1	91*	8	70*	x	65*
O=C(NCc1cccnc1)c1cc(C2CCCCN2C(=O)c2ccc(Cl)cc2)on1 (stereo not drawn)	x	0	x	x	x	x
Cc1cc2c3c(c1)C1(C(=O)N3C(C)(C)CC2C)C(C#N)=C(N)OC2=C1C(=O)CC(C)(C)C2 (stereo not drawn)	1	-5	20	3	4	x
O=C(NNC(=O)C12CC3CC(CC(C3)C1)C2)c1ccccn1	x	-3	-6	x	4	x
Cc1nnc(SCC(=O)Nc2nccs2)n1C(C)C	x	1	21	x	3	x
O=C(c1cccc([N+](=O)[O-])c1)N1CCCC(C(=O)N2CCc3ccccc3C2)C1 (stereo not drawn)	x	-2	-36	x	-2	x
Cc1cccc(CN2CCN(C(=O)CN(C)C(C)C(=O)Nc3ccc(C(N)=O)cc3)CC2)c1 (stereo not drawn)	x	-2	x	x	x	x
CN(CC(=O)Nc1ccccc1C(F)(F)F)C(=O)c1cccc(-n2cccc2)c1	x	0	x	x	2	x
CCCCC1CCC(C(=O)N(C)CC(=O)Nc2cccc(OC)c2)CC1 (stereo not drawn)	x	0	x	x	x	x
CCOc1ccc(NC(=S)c2ccncc2)cc1	0	56*	4	-8	4	8	MPTP abs DR=19*;MPTP cs DR=31*
Nc1nc2ccc(Cl)cc2cc1C(=O)NC1CC1	x	-2	x	x	x	x
COc1ccc(C(=O)CSc2[nH]c(=O)cc(C(F)(F)F)c2C#N)cc1	x	85*	-7	x	-1	76*
Cc1ccc(C(=O)OCC(=O)NC(C)C2CC3CCC2C3)cc1N (stereo not drawn)	x	0	x	x	x	x
Cc1ccc(NC(=S)NNC(=O)c2cccc([N+](=O)[O-])c2)cc1Cl	x	79*	0	x	-28	65*
Cc1ccc(Cc2c(C)c(C#N)c3[nH]c4ccccc4n3c2=O)cc1	x	89*	-36	x	13	70*
Cc1nc(N2CCCCC2)c(C#N)c(C)c1[N+](=O)[O-]	-1	-2	-10	-5	10	x
Cc1cc2nc(CCN(C(=S)NCC(C)C)C3CCCC3)[nH]c2cc1C	-7	85*	x	72*	48	84*
O=C(NCc1cccc(C(F)(F)F)c1)c1cccc(S(=O)(=O)NCc2ccccc2)c1	0	60*	0	10	-4	71*
CNC(=O)c1ccc(-c2ccc(F)cc2)s1	0	0	4	-4	-20	x
N#CCC(=O)NCCCOC(=O)Nc1ccc(Cl)c(Cl)c1	0	79*	x	6	-11	86*
SMILES	DTT redox prof	MPTP block	Lipid droplet	L major viab	T cruzi repl	Rh123 counter	others
CC(=O)c1ccc(NC(=S)NC(C)CCc2ccccc2)cc1 (stereo not drawn)	1	89*	-24	8	11	93*
COC(=O)c1ccc(Cl)c(NC(=O)NC23CC4CC(CC(C4)C2)C3)c1	-1	94*	9	40	51	83*
Cc1nc2c(C)cccc2c2c1CCN2c1ccccc1F	x	20	-5	x	11	x
N#C/C(=N\Nc1cccc(Cl)c1)C(=O)c1ccccc1	-4	96*	x	-6	-8	80*
C=C(C)COc1ccc(-c2nc(N)ncc2-c2ccc(OC)cc2)c(O)c1	3	x	6	30	x	x
Cc1nn(-c2ccccc2)c2ncc(C(=O)c3cc(Cl)ccc3O)cc12	-1	62*	-4	40	-1	83*
CNc1ccc(C(=O)OCC(=O)Nc2ccnn2C(C)C)cc1[N+](=O)[O-]	x	-1	x	x	x	x
CCCCc1c(-c2ccccc2OC)ncn1Cc1ccc(-c2ccccc2)cc1	x	78*	x	x	x	116*
O=C(COC(=O)Cc1ccsc1)Nc1cccc(F)c1	x	0	x	x	x	x
CC(C)(C)c1ccc(-c2nnc(SCCC#N)n2C2CCCC2)cc1	0	69*	-14	5	46	15	MPTP abs DR=i;MPTP cs DR=23*
CSc1cccc(NC(=O)/C=C/c2ccc(Cl)cc2)c1	0	90*	x	-7	-1	90*
CCCN(C(=O)COC(=O)c1[nH]c(C)c(C(=O)OC)c1C)c1c(N)n(Cc2ccccc2)c(=O)[nH]c1=O	x	60*	x	x	-7	-19	MPTP abs DR=>100;MPTP cs DR=>80
Cc1cc(Cl)ccc1NC(=S)NCCc1ccc(Cl)cc1	x	88*	-17	x	9	81*
O=C(NCc1ccccc1)C(c1cccnc1)N(C(=O)c1csnn1)c1ccccc1 (stereo not drawn)	x	0	-3	x	3	x
CCOc1cc(N2CCOCC2)c(OCC)cc1NC(=O)CN1C(=O)NC(C)(c2ccc(OC)cc2)C1=O (stereo not drawn)	x	-2	x	x	x	x
COC(=O)c1ccc(-c2ccc(OC)c([C@H]3[C@H]4C=CC[C@@H](C)[C@@H]4C(=O)N3Cc3ccccc3)c2)cc1	x	4	-2	x	47	x
O=S(=O)(c1ccc(Cl)c(NC(=S)Nc2ccccc2N2CCOCC2)c1)N1CCOCC1	-1	2	5	12	4	x
COc1cc(/C=C/c2ccc3cccc(OC)c3n2)c(OC(C)=O)c([N+](=O)[O-])c1	1	9	x	14	17	x
C=CCn1c2ccccc2c(=O)c2cc(C#Cc3ccccn3)ccc21	x	-1	x	x	x	x
CN(c1ccccc1)S(=O)(=O)c1ccc(NC(=S)Nc2ccccc2)cc1	2	96*	x	93*	-5	91*
CC1(C)C2CCC1(C)C(OCCNCCOC(=O)Nc1ccccc1)C2 (stereo not drawn)	x	5	12	x	2	x
C/C(=N\NC(=O)c1cccc(S(=O)(=O)N2CCOCC2)c1)c1ccc(C#N)cc1	x	2	-4	x	-3	x
CC(C)(C)c1ccc(C(=O)N/N=C/c2cccc(Cl)c2)cc1	0	81*	-1	44	36	84*
CCCC(=O)N(c1ccc(OCC)cc1)S(=O)(=O)c1ccc2c3c(cccc13)C(=O)N2C	x	1	-10	x	15	x
CCn1nnc(NC(=S)NC(=O)c2ccc(-c3cccc(Cl)c3)o2)n1	x	5	-10	x	-6	x
CN(Cc1cccnc1)C(=O)c1cc(COc2ccc3c(c2)CCCC3)on1	x	67*	-9	x	39	85*

Screens (PubChem BioAssay)
